# Measured values collected from several papers.
# Lines come from different studies, so protocols differ.
Structure (SMILES),tested on,test,system,setting,quantity,value
NC/C(=C\F)COc1cccc(Cn2c(=S)[nH]c(=O)c3[nH]cnc32)c1,"ATP-dependent translocase ABCB1 (ABCB1, Homo sapiens, UniProt P08183)","transporter efflux, inhibitor",,30 µM,inhibition,< 50%
COc1cc(/C=C/c2cc(/C=C/c3ccc(O)c(OC)c3)n(-c3ccc(Cl)cc3Cl)n2)ccc1O,WRL68,"cell growth or viability, MTT",,48 h,CC50,> 99 µM
COc1cc(C2Oc3cc([C@H]4Oc5cc(O)cc(O)c5C(=O)[C@@H]4O)ccc3OC2CO)ccc1O (stereo partly shown),,,Caco-2,"100 µg/mL, 2 h",Papp B→A,17.2 ×10⁻⁶ cm/s
CCN1CCN(Cc2ccc(Nc3nc4ccc(Oc5ccnc(NC(=O)C6CCN(C)CC6)c5)cc4n3C)cc2C(F)(F)F)CC1,,,,,pKa,8.8
COc1ccc(-c2nn(-c3ccccc3)cc2C=NNc2cn[nH]c(=O)c2Cl)cc1,Jurkat,"cell growth or viability, imaging",,,CC50,> 40 µM
N#Cc1ccc(C[C@H](Nc2ncc(-c3ccc(F)cc3)o2)C(=O)N2CCc3ccccc32)cc1,,,aqueous buffer,"2 h, pH 7.4, 37 °C",kinetic solubility,1.8 µM
O=c1c(-c2ccc(O)cc2)coc2c([C@@H]3O[C@H](CO)[C@@H](O)[C@H](O)[C@H]3O)c(O)ccc12,,,Caco-2,"100 µg/mL, 2 h",Papp B→A,5.66 ×10⁻⁶ cm/s
CC[C@H](C)[C@H](NC(=O)[C@H](CCC(=O)O)NC(=O)[C@H](CCC(=O)O)NC(=O)[C@@H]1CCCN1C(=O)[C@H](CO)NC(=O)[C@H](C)NC(=O)[C@H](CC(=O)O)NC(=O)[C@H](CCC(=O)O)NC(=O)[C@H](CCC(=O)O)NC(=O)[C@@H]1CCCN1C(=O)[C@H](CCCCNC(=O)COCCOCCNC(=O)COCCOCCNC(=O)CC[C@H](NC(=O)CCCCCCCCCCCCCCCCC(=O)O)C(=O)O)NC(=O)[C@H](C)NC(=O)[C@@H]1CCCN1C(=O)[C@H](C)NC(=O)CC(C)C)C(=O)N[C@@H](CCC(N)=O)C(=O)N[C@@H](CCCNC(=N)N)C(=O)N[C@@H](Cc1ccc(O)cc1)C(=O)N[C@@H](Cc1ccc(O)cc1)C(=O)N[C@H](C(=O)N[C@@H](CO)C(=O)N[C@@H](CC(C)C)C(=O)N[C@@H](CCCNC(=N)N)C(=O)N[C@@H](Cc1c[nH]cn1)C(=O)N[C@@H](Cc1ccc(O)cc1)C(=O)N[C@@H](Cc1ccc(O)cc1)C(=O)N[C@@H](CC(N)=O)C(=O)N[C@@H](Cc1c[nH]c2ccccc12)C(=O)N[C@@H](CC(C)C)C(=O)N[C@H](C(=O)N[C@@H](CCCNC(=N)N)C(=O)N[C@@H](CCC(N)=O)C(=O)N[C@@H](CCCNC(=N)N)C(=O)N[C@@H](Cc1ccc(O)cc1)C(N)=O)[C@@H](C)O)C(C)C,,,"male beagle dog, plasma","subcutaneous, 5 nmol/kg",Tmax,32 h
COc1cc(/C=C/C(=O)/C=C/c2ccc(O)c(OC)c2)ccc1O,WRL68,"cell growth or viability, MTT",,"3.2 µg/mL, 48 h",viability,11.5%
Cc1cc(C)c(CNC(=O)c2cc(Cl)c3c(c2C)O[C@@](C)([C@H]2CC[C@H](N(C)C)CC2)O3)c(=O)[nH]1,,,Caco-2,10 µM,Papp B→A,20.4 ×10⁻⁶ cm/s
